Data reported in publication PMC10166105 (International Journal of Nanomedicine, 2023).

How the values were obtained:
[1] = tested on: PC3 cells; test: Cell proliferation assay in 2D monolayer culture; format: cell-based, human
How it was run: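 PC3 cells were grown in RPMI 1640 with 10% FBS and antibiotics, seeded at 1×10^4 cells/well, attached for 24 h, then dosed in 2.5% FBS-RPMI 1640. Single doses of 50, 100 and 200 μM were read at 72 h; daily 50 μM dosing ran for 4 days. Readout was WST-1 for 1 h with absorbance at 450 nm, versus untreated cells, plus live/dead imaging. n = 3, one-way ANOVA.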

[2] = tested on: PC3 spheroids; test: Anti-tumor response in 3D spheroid culture model; format: cell-based, human; conditions: PC3 3D spheroids, 50 μM, 7 days, n = 3
How it was run: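 PC3 cells were suspended at 2000 cells/mL in 10% FBS-RPMI 1640 with 1% (v/v) Matrigel, plated in ultra-low-attachment wells, centrifuged at 1500 rpm for 10 min and grown at 37 °C, 5% CO2. After 4 days of spheroid formation, test compound was added once at final 50 μM in 2.5% FBS-RPMI. Spheroid area was imaged over 7 days and expressed as fold of day-0 area. n = 3.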

[3] = property table of leuprolide acetate; no matrix and reference not given; cited from earlier work
[4] = property table of leuprolide acetate; no reference given; cited from earlier work
[5] = pH 7.4

For `CCNC(=O)[C@@H]1CCCN1C(=O)[C@H](CCCNC(=N)N)NC(=O)[C@H](CC(C)C)NC(=O)[C@@H](CC(C)C)NC(=O)[C@H](Cc1ccc(O)cc1)NC(=O)[C@H](CO)NC(=O)[C@H](Cc1c[nH]c2ccccc12)NC(=O)[C@H](Cc1c[nH]cn1)NC(=O)[C@@H]1CCC(=O)N1` [LEU, Leuprolide], the “Anti-proliferative effect (% of control)” value ([1]; PC3, treatment repeated daily at 50 µM for 4 days, WST-1, n = 3) is given as 8.9%, the “Spheroid growth (spheroid area/volume), one-time treatment” value [2] is given as “expansion of spheroid volume” and the Half-life [3] is given as 3 h. The Physiological charge [4] was “+1”.
For `CCCCCCCCCCCCCCCCCC(=O)O` [SA, stearic acid], the “Cell survival / cell growth after one-time treatment” value ([1]; PC3, one-time treatment, 50, 100, 200 μM, 72 h incubation, WST-1) was “significantly inhibited cell growth”.
For “Leuprolide–lauric acid nanoparticle [LLN]”, the “Change of particle size, short-time stability in PBS” value (from here on “Change of particle size”) [5] was “slight increase in the particle size”.
For “Leuprolide–palmitic acid nanoparticle [LPN]”, the “Change of particle size” value [5] was “no significant difference”.
In the case of “Leuprolide–stearic acid nanoparticle [LSN]”, the “Change of particle size” value [5] is reported as “no significant difference”.
